Reference: ChEMBL document CHEMBL2321801, “Induction of ABCA1 and ABCG1 expression by the liver X receptor modulator cineole in macrophages” (Bioorg Med Chem Lett, 2013)
Activity calls are given as the source filed them. The calls are words filed in the database; no cut-off is given here.

How the values were obtained:
[1] = molecular target: T1, Oxysterols receptor LXR-beta (Homo sapiens, UniProt P55055); assay: Binding affinity to LXRbeta (unknown origin)
T1 sequence (P55055 whole entry): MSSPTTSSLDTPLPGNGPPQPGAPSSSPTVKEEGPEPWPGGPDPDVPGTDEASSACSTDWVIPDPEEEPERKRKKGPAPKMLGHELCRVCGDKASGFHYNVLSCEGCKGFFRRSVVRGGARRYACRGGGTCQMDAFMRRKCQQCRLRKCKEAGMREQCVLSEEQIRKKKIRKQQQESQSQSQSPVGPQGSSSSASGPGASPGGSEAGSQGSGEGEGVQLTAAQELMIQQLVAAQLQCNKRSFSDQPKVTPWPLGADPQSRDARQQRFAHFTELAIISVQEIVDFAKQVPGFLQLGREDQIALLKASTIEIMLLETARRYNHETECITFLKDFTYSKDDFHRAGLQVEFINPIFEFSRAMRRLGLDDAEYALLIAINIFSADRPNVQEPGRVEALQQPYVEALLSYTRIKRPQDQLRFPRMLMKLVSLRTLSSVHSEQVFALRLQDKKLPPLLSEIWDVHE

HepG2 [2] = assay: Reduction in lipid accumulation in human HepG2 cells at 1 microM by Oil Red O staining; assay type: functional, cell-based
[3] = molecular target: T2, Oxysterols receptor LXR-alpha (Homo sapiens) (UniProt Q13133); assay: Induction of recruitment of Trap220 peptide to LXRalpha (unknown origin) by TR-FRET LXR-alpha co-activator assay
T2 sequence (whole entry): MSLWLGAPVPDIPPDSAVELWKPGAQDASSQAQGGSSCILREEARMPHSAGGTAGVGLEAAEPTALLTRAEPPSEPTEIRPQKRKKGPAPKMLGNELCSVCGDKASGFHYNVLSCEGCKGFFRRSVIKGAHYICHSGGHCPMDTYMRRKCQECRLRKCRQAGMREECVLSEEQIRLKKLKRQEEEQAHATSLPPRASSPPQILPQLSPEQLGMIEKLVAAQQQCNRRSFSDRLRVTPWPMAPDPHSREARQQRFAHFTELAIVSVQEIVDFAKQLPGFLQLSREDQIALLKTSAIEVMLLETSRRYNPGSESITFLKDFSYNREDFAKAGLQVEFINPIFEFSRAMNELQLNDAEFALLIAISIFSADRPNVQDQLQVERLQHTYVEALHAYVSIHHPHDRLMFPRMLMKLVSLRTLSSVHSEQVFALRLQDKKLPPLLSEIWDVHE
Outline: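 Cell-free LanthaScreen TR-FRET LXR-α co-activator recruitment assay, run per kit instructions, with T0901317 as reference agonist.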

[4] = molecular target: T3, Oxysterols receptor LXR-beta (Homo sapiens) (UniProt P55055); assay: Induction of recruitment of D22 peptide to LXRbeta (unknown origin) by TR-FRET LXR-alpha co-activator assay
T3 sequence (whole entry): T1 sequence (P55055 whole entry)

[5] = molecular target: T4, Oxysterols receptor LXR-alpha (Homo sapiens, UniProt Q13133); assay: Binding affinity to LXRalpha (unknown origin)
T4 sequence (Q13133 whole entry): T2 sequence (whole entry)

HepG2 [6] = assay: Reduction in lipid accumulation in human HepG2 cells at 50 microM by Oil Red O staining; assay type: functional, cell-based
HepG2 [7] = assay: Downregulation of LXRalpha mRNA expression in human HepG2 cells at 50 to 100 microM by qPCR; assay type: functional
Outline: (§1)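 Cells were preincubated 24 h in DMEM, then exposed 24 h to 50 or 100 µM (final) at 37 °C in 5% CO2. Vehicle was 1% DMSO, and each treatment was run at least in triplicate. Total RNA was extracted and transcripts were measured by qPCR relative to vehicle control, mean ± SE, n = 3.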

RAW264.7 [8] = assay: Induction of cholesterol efflux in mouse RAW264.7 cells assessed as reduction in cellular cholesterol level at 100 microM in presence of higher cholesterol relative to control; assay type: functional; design: scale not given: the % may be the effect or the level left
[9] = molecular target: Oxysterols receptor LXR-beta (Homo sapiens) (UniProt P55055); assay: Agonist activity at LXRbeta (unknown origin) transfected in human CHO-K1 cells assessed as induction of transactivation at 200 microM by luciferase reporter gene transactivation assay relative to control
RAW264.7 [10] = assay: Induction of LXR-responsive genes in mouse RAW264.7 cells assessed as increase in ABCA1 protein expression measured at 100 microM by immunoblotting; assay type: functional, cell-based
Outline: (§2)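 Cells were preincubated 24 h in DMEM, then treated 24 h with 50 or 100 µM alongside a 1% DMSO vehicle. They were lysed in ice-cold Tris-HCl pH 7.4/EDTA/NaCl/0.5% Triton X-100 buffer with protease inhibitors. 30 µg protein was run on 10% SDS-PAGE and transferred to nitrocellulose. Blots were probed with target antibodies, with α-tubulin as reference, n = 3.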

HepG2 [11] = assay: Reduction in lipid accumulation in human HepG2 cells at 100 microM by Oil Red O staining; assay type: functional, cell-based
RAW264.7 [12] = assay: Induction of cholesterol efflux genes in mouse RAW264.7 cells assessed as increase in LXRalpha protein expression measured at 100 microM by immunoblotting; assay type: functional, cell-based; outline: as §2
RAW264.7 [13] = assay: Induction of LXR-responsive genes in mouse RAW264.7 cells assessed as increase in Abca1 mRNA expression measured at 50 to 100 microM by qPCR; assay type: functional, cell-based; outline: as §1
RAW264.7 [14] = assay: Induction of cholesterol efflux genes in mouse RAW264.7 cells assessed as increase in LXRbeta mRNA expression measured by qPCR; assay type: functional, cell-based; outline: as §1
RAW264.7 [15] = assay: Induction of cholesterol efflux genes in mouse RAW264.7 cells assessed as increase in LXRbeta mRNA expression measured at 100 microM by qPCR; assay type: functional; outline: as §1
HepG2 [16] = assay: Downregulation of FAS mRNA expression in human HepG2 cells at 50 to 100 microM by qPCR; assay type: functional; outline: as §1
RAW264.7 [17] = assay: Induction of cholesterol efflux in mouse RAW264.7 cells assessed as reduction in cellular cholesterol level at 100 microM relative to control; assay type: functional; design: scale not given: the % may be the effect or the level left
HepG2 [18] = assay: Downregulation of SREBP-1c protein expression in human HepG2 cells at 50 to 100 microM by immunoblotting; assay type: functional; outline: as §2
[19] = molecular target: T2, Oxysterols receptor LXR-alpha (Homo sapiens); assay: Agonist activity at LXRalpha (unknown origin) transfected in human CHO-K1 cells assessed as induction of transactivation at 50 to 200 microM by luciferase reporter gene transactivation assay relative to control; assay type: cell-based
Outline: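 CHO-K1 cells in DMEM/F12 with 10% heat-inactivated FBS and 1% penicillin/streptomycin, co-transfected with pGL4.35 GAL4-UAS luciferase reporter, pSV-β-galactosidase and a human LXRα plasmid (pFN26A). After 24 h, cells were treated 24 h with 50, 100 or 200 µM. Firefly luciferase was normalized to β-galactosidase in the same lysate and expressed vs control, mean ± SE, n = 3.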

[20] = molecular target: Oxysterols receptor LXR-beta (Homo sapiens) (UniProt P55055); assay: Agonist activity at LXRbeta (unknown origin) transfected in human CHO-K1 cells assessed as induction of transactivation at 50 microM by luciferase reporter gene transactivation assay relative to control
[21] = molecular target: Oxysterols receptor LXR-beta (Homo sapiens) (UniProt P55055); assay: Agonist activity at LXRbeta (unknown origin) transfected in human CHO-K1 cells assessed as induction of transactivation at 100 microM by luciferase reporter gene transactivation assay relative to control
RAW264.7 [22] = assay: Induction of cholesterol efflux genes in mouse RAW264.7 cells assessed as increase in LXRalpha mRNA expression measured at 50 to 100 microM by qPCR; assay type: functional; outline: as §1
HepG2 [23] = assay: Downregulation of LXRalpha protein expression in human HepG2 cells at 50 to 100 microM by immunoblotting; assay type: functional; outline: as §2
HepG2 [24] = assay: Downregulation of SCD-1 mRNA expression in human HepG2 cells at 50 to 100 microM by qPCR; assay type: functional; outline: as §1
RAW264.7 [25] = assay: Induction of cholesterol efflux genes in mouse RAW264.7 cells assessed as increase in LXRbeta mRNA expression measured at 50 microM by qPCR; assay type: functional; outline: as §1
HepG2 [26] = assay: Downregulation of SREBP-1c mRNA expression in human HepG2 cells at 50 to 100 microM by qPCR; assay type: functional; outline: as §1
HepG2 [27] = assay: Downregulation of FAS protein expression in human HepG2 cells at 50 to 100 microM by immunoblotting; assay type: functional; outline: as §2
RAW264.7 [28] = assay: Induction of cholesterol efflux genes in mouse RAW264.7 cells assessed as increase in LXRbeta protein expression measured at 100 microM by immunoblotting; assay type: functional, cell-based; outline: as §2
[29] = molecular target: Oxysterols receptor LXR-beta (Homo sapiens) (UniProt P55055); assay: Agonist activity at LXRbeta (unknown origin) transfected in human CHO-K1 cells assessed as induction of transactivation by luciferase reporter gene transactivation assay relative to control
RAW264.7 [30] = assay: Induction of LXR-responsive genes in mouse RAW264.7 cells assessed as increase in Abca1 mRNA expression measured at 50 to 100 microM by qPCR

## CCN(c1ccc(C(O)(C(F)(F)F)C(F)(F)F)cc1)S(=O)(=O)c1ccccc1
[1]
  EC50: 10 nM
HepG2 [2]
  Activity: inactive
[3]
  Activity: Dose-dependent effect
[4]
  Activity: Dose-dependent effect
[5]
  EC50: 320 nM

## CC12CCC(CC1)C(C)(C)O2 [EUCALYPTOL]
HepG2 [6]
  Activity: Active
HepG2 [7]
  inhibition (INH): 10%
RAW264.7 [8]
  Activity: 17%
[9]
  fold change (FC): 2.3
RAW264.7 [10]
  Activity: Active
HepG2 [11]
  Activity: Active
RAW264.7 [12]
  Activity: Active
RAW264.7 [13]
  Activity: Active
RAW264.7 [14]
  Activity: Dose-dependent effect
RAW264.7 [15]
  Activity: 50%
HepG2 [16]
  inhibition (INH): 24%
RAW264.7 [17]
  Activity: 17%
HepG2 [18]
  inhibition (INH): 25%
[19]
  Activity: > 75%
[20]
  fold change (FC): 1.4
[21]
  fold change (FC): 2
RAW264.7 [22]
  Activity: 20%
HepG2 [23]
  inhibition (INH): 40%
[3]
  Activity: inactive
HepG2 [24]
  inhibition (INH): 30%
[4]
  Activity: inactive
RAW264.7 [25]
  Activity: 35%
HepG2 [26]
  inhibition (INH): 25%
HepG2 [27]
  inhibition (INH): 50%
RAW264.7 [28]
  Activity: Active
[29]
  Activity: Dose-dependent effect
RAW264.7 [30]
  Activity: Active
